Reference: paper PMC2965777 (Biochemistry, 2010)

How the values were obtained:
[1] = Size exclusion chromatography, apparent molecular weight; format: physicochemical; details: Superdex Peptide 10/300; 10 mM sodium phosphate, 10 mM NaCl, pH 7.40; 0.5 mL/min; 100 μM YAQ12A, 170 μM 5QMe2; 230 nm
[2] = Sedimentation equilibrium analytical ultracentrifugation of 5QMe2 alone; format: physicochemical
In short: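 Equilibrium sedimentation of inhibitor alone at 100 µM, 500 µM and 1 mM in 10 mM sodium phosphate, pH 7.40, at 20 °C, in six-sector cells with hourly scans. Rotor speed ran 3000 rpm (1 scan), 36,000 (16), 48,000 (13) and 60,000 rpm (19). A280 was used (A230 for 100 µM). Molecular weight came from global analysis of the three concentrations at each speed.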

YAQ12A [3] = assay: Electron microscopy of YAQ12A fibrillation products; format: biochemical; details: 100 μM YAQ12A with 500 μM 5QMe2, 40 h, 37 °C
In short: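 Aggregation products imaged by electron microscopy after incubating monomeric peptide in 10 mM sodium phosphate, pH 7.40, for 40 h at 37 °C, with or without inhibitor. Micrographs were recorded at 15,000 or 39,000× magnification, plus 1.4× from the CCD camera.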

YAQ12A [4] = assay: Sedimentation assay of YAQ12A aggregation; format: biochemical
In short: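 Disaggregated peptide was diluted to 100 µM in 10 mM sodium phosphate, pH 7.40, and held at 37 °C without agitation, with or without inhibitor added as lyophilized aliquots. After 98,000 × g for 1 h at 22 °C, 100 µL of the top third went onto analytical C18 RP-HPLC (A220, isocratic water:acetonitrile:TFA 87.5:12.5:0.1). Monomer was quantified from peak area against a standard curve; mean ± S.D. of three replicates.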

MW^app by size exclusion chromatography [1]: ~ 1176.0 | association state of the inhibitor alone ([2]; 100, 500 and 1000 μM, three rotor speeds): monomeric | molecular weight of 5QMe2 alone, three concentrations analysed globally ([2]; rotor speed 36,000 rpm): 988.5 | molecular weight of 5QMe2 alone, three concentrations analysed globally ([2]; rotor speed 48,000 rpm): 1000.0 | molecular weight of 5QMe2 alone, three concentrations analysed globally ([2]; rotor speed 60,000 rpm): 980.1
Substance: Anth-K-Q-Q(Me2)-Q-Q(Me2)-Q-CONH2 [5QMe2]
fibril formation of YAQ12A by electron microscopy (YAQ12A [3]): abrogates fibril formation | time after which more rapid loss of soluble YAQ12A follows the lag period (YAQ12A [4]; 100 μM YAQ12A with 100 μM 5QMe2, time course, 37 °C): ~ 70 h | aggregation of YAQ12A over the time course (YAQ12A [4]; 100 μM YAQ12A with 1 mM 5QMe2, time course to 110 h, 37 °C): no aggregation was observed for the entire time period | reversal of YAQ12A aggregation (YAQ12A [4]; 1 mM 5QMe2 added to 100 μM YAQ12A after 10 or 20 h of aggregation): did not reverse aggregation
